Series [1] deals with Pseudomonas aeruginosa. Put plainly: Inhibition of LasR-dependent quorum sensing activity in Pseudomonas aeruginosa harboring reporter plasmid lasB-GFP assessed as reduction in GFP expression up to 100 ug/ml measured every 15 mins for 14 hrs by fluorescence assay. The method in brief:
(§1)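 P. aeruginosa lasB-gfp and rhlA-gfp reporters, grown 16 h at 37 °C with shaking, then diluted to OD450 0.1 in BT minimal medium (10% A10, 0.5% glucose, 0.5% Casamino Acids). No added signal molecule. Fluorescence at 485/535 nm and growth monitored every 15 min for 14 h at 34 °C. Concentrations up to 100 µg/ml.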

In series [2] the target is T1, HTH-type quorum-sensing regulator RhlR (Pseudomonas aeruginosa (strain ATCC 15692 / PAO1 / 1C / PRS 101 / LMG12228)) (UniProt P54292).
T1 sequence (whole entry): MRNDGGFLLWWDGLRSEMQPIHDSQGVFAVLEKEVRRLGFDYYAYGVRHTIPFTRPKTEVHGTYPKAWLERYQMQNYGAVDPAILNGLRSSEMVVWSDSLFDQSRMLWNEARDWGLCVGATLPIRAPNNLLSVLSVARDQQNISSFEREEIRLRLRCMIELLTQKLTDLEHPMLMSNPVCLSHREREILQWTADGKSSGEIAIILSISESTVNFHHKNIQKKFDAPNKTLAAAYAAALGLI
Kind of series: Inhibition of RhlR-dependent quorum sensing activity in Pseudomonas aeruginosa harboring reporter plasmid rhlA-gfp assessed as reduction in GFP expression up to 100 ug/ml measured every 15 mins for 14 hrs by fluorescence assay. The method in brief:
as §1

Series [3] relates to Pseudomonas aeruginosa. Kind of series: Inhibition of LasR-dependent quorum sensing activity in Pseudomonas aeruginosa harboring reporter plasmid lasB-GFP assessed as reduction in GFP expression at >125 ug/ml measured every 15 mins for 14 hrs by fluorescence assay. An outline of the steps:
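P. aeruginosa lasB-gfp monitor: 16 h overnight culture (37 °C, 180 rpm) diluted to OD450 0.1 in BT minimal medium plus 10% A10, 0.5% glucose, 0.5% Casamino Acids. No signal molecule added. GFP at ex 485/em 535 nm with growth, every 15 min over 14 h at 34 °C. Triplicate, 2-fold dilutions from 1000 μg/ml.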

In series [4] the test system is Pseudomonas aeruginosa. Put plainly: Growth inhibition of Pseudomonas aeruginosa at >125 ug/ml.
Series [5] has as its system Saccharomyces cerevisiae. Kind of series: Inhibition of yeast Pma1 at 100 uM preincubated for 30 mins by spectrophotometric method. An outline of the steps: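 Pma1 purified from Saccharomyces cerevisiae plasma membrane, 0.5 µg per reaction. Enzyme preincubated 30 min at room temperature with 100 µM compound. Reaction buffer: 5 mM ATP, 10 mM MgSO4, 50 mM KNO3, 5 mM NaN3, 3.5 mM molybdate, 20 mM MES-KOH pH 5.9. Run 30 min, then stopped with acidic molybdate/ascorbate/SDS. Released phosphate read at 860 nm after arsenite-citrate treatment (Baginski method).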

Series [6] concerns Escherichia coli. Put plainly: Inhibition of LuxR-dependent quorum sensing activity in Escherichia coli harboring reporter plasmid LuxI-GFP assessed as reduction in 3-oxo-C6-HSL-induced GFP expression up to 100 ug/ml measured every 15 mins for 14 hrs by fluorescence assay. The method in brief: (§2)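 luxI-gfp E. coli reporter grown 16 h at 37 °C, shaking 180 rpm, then diluted to OD450 0.1 in BT minimal medium with 10% A10, 0.5% glucose and 0.5% Casamino Acids. 3-oxo-C6-HSL added at 10 nM final. Compounds run in triplicate as 2-fold dilutions from 100 μg/ml. GFP (ex 485/em 535) and OD450 read every 15 min for 14 h at 34 °C. IC50 taken from GFP curves.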

The nature of series [7]: Inhibition of quorum sensing system in Agrobacterium tumefaciens harboring traG-LacZ reporter fusion measured after 4 hrs by beta-galactosidase reporter gene assay.
Series [8] is described as follows: Inhibition of LuxR-dependent quorum sensing activity in Escherichia coli harboring reporter plasmid LuxI-GFP assessed as reduction in 3-oxo-C6-HSL-induced GFP expression measured every 15 mins for 14 hrs by fluorescence assay. The method in brief: as §2
Series [9] relates to Escherichia coli. Put plainly: Growth inhibition of Escherichia coli at 0.39 to 100 ug/ml. The method in brief:
as §2

The test system of series [10] is Escherichia coli. Put plainly: Inhibition of LuxR-dependent quorum sensing activity in Escherichia coli harboring reporter plasmid LuxI-GFP assessed as reduction in 3-oxo-C6-HSL-induced GFP expression at 6.2 to 50 ug/ml measured every 15 mins for 14 hrs by fluorescence assay.
The subject of series [11] is Escherichia coli. Put plainly: Inhibition of LuxR-dependent quorum sensing activity in Escherichia coli harboring reporter plasmid LuxI-GFP assessed as reduction in 3-oxo-C6-HSL-induced GFP expression at 3.1 ug/ml measured every 15 mins for 14 hrs by fluorescence assay. The method in brief: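 E. coli luxI-gfp monitor: overnight culture 16 h, 37 °C, 180 rpm, diluted to OD450 0.1 in BT minimal medium with 10% A10, 0.5% glucose, 0.5% Casamino Acids. Signal 3-oxo-C6-HSL at 10 nM final. GFP read at ex 485/em 535 nm and OD450 every 15 min, 14 h, 34 °C. Triplicate, 2-fold dilutions from 100 μg/ml.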

Series [12] concerns Escherichia coli. Kind of series: Growth inhibition of Escherichia coli at 3.13 ug/ml. An outline of the steps: (§3)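 E. coli luxI-gfp reporter: overnight culture 16 h, 37 °C, 180 rpm, diluted to OD450 0.1 in BT minimal medium with 10% A10, 0.5% glucose, 0.5% Casamino Acids. 3-oxo-C6-HSL at 10 nM final. Growth read as OD450 every 15 min over 14 h at 34 °C alongside GFP. Triplicate, 2-fold dilutions from 100 μg/ml.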

The subject of series [13] is Escherichia coli. Kind of series: Growth inhibition of Escherichia coli at 6.2 to 100 ug/ml. The method in brief:
as §3

pIC50: −log10 of the molar value. Values after ≈ are worked out from the molar mass of the structure shown. Active and inactive are the calls of the source. No cut-off for these calls is given here.

For orientation: pIC50 means −log10 of the IC50, conventionally taken in molar units. The low end stands for a high IC50, the high end for a low IC50. The term IC50 denotes the concentration needed to halve the response being measured.

Take `COC(=O)c1ccc(Br)cn1`: the inhibition result in series [1], in [2], in series [5] and in series [6] was “inactive” each time. The inhibition result in series [3] was “Active”. Moreover, the “growth inhibition (GI)” value in series [4] is listed as “Non-Toxic”.
Compound `O=[N+]([O-])c1cc[n+]([O-])cc1` had a pIC50 in [7] of 3.77.
Turning to `CCCCc1ccc(C(=O)OCC)nc1`, in series [8], the half-inhibitory concentration (IC50) is 55 µg/mL (≈ 265 µM). The inhibition entry in series [1], in [2] and in series [5] was “inactive” throughout. The “growth inhibition (GI)” value in series [9] is “Non-Toxic”. Further, the inhibition result in series [10] is “Active”.
Regarding `CCCCc1ccc(C(=O)O)nc1` [FUSARIC ACID], the inhibition entry in series [1], in series [2] and in series [5] was “inactive” each time. Also, the inhibition result in series [11] was “Active”. For the same compound, the “growth inhibition (GI)” value in series [12] is given as “Non-Toxic”; in series [13], “Toxic”.

Source of the values: ChEMBL document CHEMBL4002598, “Fusaric acid and analogues as Gram-negative bacterial quorum sensing inhibitors” (Eur J Med Chem, 2017).
